# According to ChEMBL document CHEMBL1121525, “Folate analogues altered in the C9--N10 bridge region. 14. 11-Oxahomofolic acid, a potential antitumor agent” (J Med Chem, 1980):
# What was measured:
# Assay type in all cases: functional, organism-based
# [1] = tested on: Lacticaseibacillus casei; assay: Compound was measured for the 50% growth inhibition of Lactobacillus casei ATCC 7469 microorganism.; settings: for IC50: Lacticaseibacillus casei, ATCC 7469, read-out: I50
# Method in brief: (§1)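 Drug solution concentrations were set either by weight or by UV absorbance at pH 7.4, using extinction coefficients of 9600 at 270 nm or 10 250 at 301 nm. The 7,8-dihydro form was made by treating the potassium salt with excess sodium dithionite at room temperature. The tetrahydro forms came from catalytic or enzymatic reduction.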
# [2] = tested on: Enterococcus faecium; assay: Compound was measured for the 50% growth inhibition of Streptococcus faecium ATCC 8043 microorganism.; settings: for IC50: Enterococcus faecium, ATCC 8043, read-out: I50
# Method in brief: (§2)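 Growth-inhibition test. The reduced test forms were quantified by UV absorbance at pH 7.4 using a molar absorptivity at 270 or 301 nm. Other forms were quantified by weight. The 7,8-dihydro form was made by excess sodium dithionite reduction of the aqueous potassium salt at room temperature.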
# [3] = tested on: Enterococcus faecium; assay: Compound was measured for the 50% growth inhibition of Streptococcus faecium MTX resistant microorganism.; settings: for IC50: Enterococcus faecium, read-out: I50; method in brief: as §2
# [4] = tested on: Lacticaseibacillus casei; assay: Compound was measured for the 50% growth inhibition of Lactobacillus casei MTX resistant microorganism.; settings: for IC50: Lacticaseibacillus casei, read-out: I50; method in brief: as §1
SMILES,I50 [1],I50 [2],I50 [3],I50 [4],IC50 [1],IC50 [4],IC50 [2],IC50 [3]
Nc1nc(O)c2c(n1)NCC(CCOc1ccc(C(=O)NC(CCC(=O)O)C(=O)O)cc1)N2 (racemic),10 ng/mL,0.7 ng/mL,50 ng/mL,19 ng/mL,–,–,–,–
Nc1nc(O)c2c(n1)NCC(CCOc1ccc(C(=O)NC(CCC(=O)O)C(=O)O)cc1)=N2 (stereo not drawn),–,–,–,–,240 ng/mL,700 ng/mL,–,–
CN(Cc1cnc2nc(N)nc(N)c2n1)c1ccc(C(=O)N[C@@H](CCC(=O)O)C(=O)O)cc1 [METHOTREXATE],–,–,–,> 500000 ng/mL,0.07 ng/mL,–,0.05 ng/mL,3500 ng/mL
Nc1nc(O)c2nc(CCOc3ccc(C(=O)NC(CCC(=O)O)C(=O)O)cc3)cnc2n1 (stereo not drawn),–,–,–,–,320 ng/mL,1000 ng/mL,14 ng/mL,260 ng/mL
Nc1nc(O)c2c(n1)NCC(CCOc1ccc(C(=O)NC(CCC(=O)O)C(=O)O)cc1)N2 (stereo in doubt),56 ng/mL,9 ng/mL,> 200 ng/mL,64 ng/mL,–,–,–,–
